According to ChEMBL document CHEMBL4706654, “Novel cyanothiouracil and cyanothiocytosine derivatives as concentration-dependent selective inhibitors of U87MG glioblastomas: Adenosine receptor binding and potent PDE4 inhibition” (Eur J Med Chem, 2021):

Tests used:
[1] = system: U-87 MG; test: Antiproliferative activity against human U-87 MG cells assessed as cell viability at 100 uM measured after 24 to 48 hrs by MTT assay relative to control; type: functional, U-87MG ATCC; details: time 24-48 hrs, read-out: Activity
How it was run: (§1)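 Cells seeded per well 24 h before treatment: HEK293 at 5.10^4, MCF7 at 4.10^4, U87MG at 10^5. Compounds were dissolved in DMSO (less than 1%) and diluted in DMEM, then incubated 24 and 48 h. Cells were washed with D-PBS and given MTT (from a 5 mg/mL stock) for 4 h, dissolved in DMSO, read at 540 nm. % viability = sample/control absorbance ×100. At least three independent experiments.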

[2] = system: U-87 MG; test: Antiproliferative activity against human U-87 MG cells assessed as cell viability at 50 uM measured after 24 to 48 hrs by MTT assay relative to control; type: functional, U-87MG ATCC; details: time 24-48 hrs, read-out: Activity; how it was run: as §1
[3] = (§2) Cytotoxicity against HEK293 cells assessed as cell viability at 100 uM measured after 24 to 48 hrs by MTT assay relative to control; type: cell-based; details: human, HEK293 cells, time 24-48 hrs, read-out: Activity; how it was run: as §1
[4] = system: U-87 MG; test: Antiproliferative activity against human U-87 MG cells assessed as cell viability at 5 uM measured after 24 to 48 hrs by MTT assay relative to control; type: functional, U-87MG ATCC; details: time 24-48 hrs, read-out: Activity; how it was run: as §1
[5] = system: U-87 MG; test: Antiproliferative activity against human U-87 MG cells assessed as cell viability at 10 uM measured after 24 to 48 hrs by MTT assay relative to control; type: functional, U-87MG ATCC; details: time 24-48 hrs, read-out: Activity; how it was run: as §1
[6] = system: U-87 MG; test: Antiproliferative activity against human U-87 MG cells assessed as reduction in cell viability measured after 24 to 48 hrs by MTT assay; type: functional, cell-based, U-87MG ATCC; how it was run: as §1
[7] = target: 3',5'-cyclic-AMP phosphodiesterase 4B (Homo sapiens, UniProt Q07343); test: Inhibition of recombinant human PDE4B using […] as substrate measured after 90 mins by colorimetric assay
Chain of 3',5'-cyclic-AMP phosphodiesterase 4B (Q07343 whole entry): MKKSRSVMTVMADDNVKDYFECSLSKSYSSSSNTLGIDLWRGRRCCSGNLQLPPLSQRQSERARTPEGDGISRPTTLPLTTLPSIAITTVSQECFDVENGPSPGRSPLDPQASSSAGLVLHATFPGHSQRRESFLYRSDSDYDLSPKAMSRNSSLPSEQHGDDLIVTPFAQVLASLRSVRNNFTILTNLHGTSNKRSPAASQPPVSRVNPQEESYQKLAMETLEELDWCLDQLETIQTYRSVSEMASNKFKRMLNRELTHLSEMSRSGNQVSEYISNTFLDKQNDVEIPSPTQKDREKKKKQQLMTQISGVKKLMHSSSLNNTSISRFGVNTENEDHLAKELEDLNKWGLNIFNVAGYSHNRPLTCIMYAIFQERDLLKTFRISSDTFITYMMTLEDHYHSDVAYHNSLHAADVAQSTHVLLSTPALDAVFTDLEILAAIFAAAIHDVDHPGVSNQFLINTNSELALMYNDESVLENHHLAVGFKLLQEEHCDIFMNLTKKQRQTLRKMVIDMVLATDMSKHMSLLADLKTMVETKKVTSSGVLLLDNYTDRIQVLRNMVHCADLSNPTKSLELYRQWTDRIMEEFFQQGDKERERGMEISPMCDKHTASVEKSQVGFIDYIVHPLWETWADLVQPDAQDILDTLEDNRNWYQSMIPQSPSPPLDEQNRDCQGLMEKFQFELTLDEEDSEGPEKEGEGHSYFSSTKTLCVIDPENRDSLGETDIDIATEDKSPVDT
How it was run: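 Recombinant human PDE4 was incubated with 0.5 μM 5′-cGMP plus 5′-nucleotidase for 90 min at 30°C. The reaction was stopped with termination buffer for 20 min at room temperature, and released phosphate was read at OD 620 nm. IC50 was determined from 6 inhibitor concentrations. Compound stocks were in DMSO (less than 1%), with at least triplicate runs, mean ± SD.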

[8] = system: MCF7; test: Antiproliferative activity against human MCF7 cells assessed as reduction in cell viability measured after 24 to 48 hrs by MTT assay; type: functional, cell-based; how it was run: as §1
[9] = target: Adenosine receptor A2a (Homo sapiens) (UniProt P29274); test: Displacement of [3H]ZM241385 from recombinant human A2A adenosine receptor expressed in HEK293 cell membranes at 1 uM measured after 60 mins by liquid scintillation counting method relative to control; details: Membrane
Chain of Adenosine receptor A2a (Homo sapiens) (P29274 whole entry): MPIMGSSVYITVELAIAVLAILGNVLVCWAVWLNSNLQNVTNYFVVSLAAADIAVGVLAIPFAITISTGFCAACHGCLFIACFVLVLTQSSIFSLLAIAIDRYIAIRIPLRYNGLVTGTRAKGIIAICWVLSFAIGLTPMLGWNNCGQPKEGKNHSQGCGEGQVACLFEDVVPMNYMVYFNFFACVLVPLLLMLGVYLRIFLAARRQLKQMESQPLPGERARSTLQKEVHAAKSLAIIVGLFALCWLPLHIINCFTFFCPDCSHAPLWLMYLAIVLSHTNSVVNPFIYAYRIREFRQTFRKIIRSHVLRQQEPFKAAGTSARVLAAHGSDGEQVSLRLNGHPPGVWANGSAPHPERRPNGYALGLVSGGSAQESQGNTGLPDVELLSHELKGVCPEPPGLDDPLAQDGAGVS
How it was run: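 HEK293 membranes expressing hA2A (20 μg/tube) were incubated with 15 nM [3H]ZM241385 and 1 μM test compound for 60 min at 25°C in 50 mM Tris-HCl, pH 7.4, 10 mM MgCl2. The reaction was stopped by GF/B filtration, followed by scintillation counting. Read-out was percent inhibition of specific binding.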

[10] = target: T1, Adenosine receptor A1 (Homo sapiens) (UniProt P30542); test: Displacement of [3H]DPCPX from recombinant human A1 adenosine receptor expressed in CHO cell membranes at 1 uM measured after 60 mins by liquid scintillation counting method relative to control; details: Membrane
T1 sequence (whole entry): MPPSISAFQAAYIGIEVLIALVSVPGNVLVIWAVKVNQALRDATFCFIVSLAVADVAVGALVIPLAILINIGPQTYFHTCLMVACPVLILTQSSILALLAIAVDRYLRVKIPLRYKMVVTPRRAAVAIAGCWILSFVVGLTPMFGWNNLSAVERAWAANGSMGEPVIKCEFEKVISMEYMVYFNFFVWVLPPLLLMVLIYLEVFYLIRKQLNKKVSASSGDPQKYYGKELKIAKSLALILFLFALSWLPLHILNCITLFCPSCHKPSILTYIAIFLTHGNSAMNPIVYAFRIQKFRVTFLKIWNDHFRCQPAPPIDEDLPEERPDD
How it was run: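 Membranes from CHO cells expressing recombinant hA1 (40 μg/tube) were incubated with 2 nM [3H]DPCPX and test compound at 1 μM in 50 mM Tris-HCl (pH 7.4, 10 mM MgCl2) for 60 min at 25°C. Bound radioligand was separated by GF/B filtration and counted by liquid scintillation. Results are given as percent inhibition of specific binding.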

[11] = target: T2, Adenosine receptor A2b (Homo sapiens) (UniProt P29275); test: Displacement of [3H]ZM241385 from A2B adenosine receptor (unknown origin) at 10 uM measured after 60 mins by liquid scintillation counting method relative to control
T2 sequence (whole entry): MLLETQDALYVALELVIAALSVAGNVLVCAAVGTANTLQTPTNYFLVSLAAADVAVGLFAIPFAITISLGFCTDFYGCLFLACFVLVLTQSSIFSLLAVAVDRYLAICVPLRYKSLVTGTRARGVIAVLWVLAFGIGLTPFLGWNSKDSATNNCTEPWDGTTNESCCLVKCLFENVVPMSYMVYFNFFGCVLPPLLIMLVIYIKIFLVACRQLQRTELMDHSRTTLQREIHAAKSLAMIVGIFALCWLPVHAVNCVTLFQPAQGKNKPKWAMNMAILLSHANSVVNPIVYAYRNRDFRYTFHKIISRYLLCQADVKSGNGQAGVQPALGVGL

[12] = system: HEK293; test: as §2; type: cell-based; details: human, hek293, 100 µM, time 24-48 hrs; how it was run: as §1
[13] = target: T2, Adenosine receptor A2b (Homo sapiens); test: Displacement of [3H]ZM241385 from A2B adenosine receptor (unknown origin) at 1 uM measured after 60 mins by liquid scintillation counting method relative to control
[14] = system: HEK293; test: Cytotoxicity against HEK293 cells assessed as reduction in cell viability measured after 24 to 48 hrs by MTT assay; type: cell-based; details: Homo sapiens; how it was run: as §1

Row | SMILES | viability at 100 µM [1] [%] | viability at 50 µM [2] [%] | viability at 100 µM [3] [%] | viability at 5 µM [4] [%] | viability at 10 µM [5] [%] | IC50 [6] [µM] | IC50 [7] [µM] | IC50 [8] [µM] | inhibition [9] [%] | inhibition [10] [%] | inhibition [11] [%] | Activity [12] [%] | inhibition [13] [%] | IC50 [14] [µM]
1 | Cc1nc(-c2ccccc2)sc1C(=O)CSc1nc(-c2cccc(Cl)c2)c(C#N)c(=O)[nH]1 | 10 | 50.6 | > 50 | 86.9 | 83.7 | 28.2 |  |  |  |  |  |  |  | 
2 | Cc1nc(-c2ccc(Cl)cc2)sc1C(=O)CSc1nc(N)c(C#N)c(-c2ccccc2)n1 | 4.59 | 15.2 | > 50 | 71.1 | 67.9 | 11.4 | 22.1 | 25.2 | -1.4 | 8.7 |  |  |  | 
3 | COc1ccc(-c2nc(SCC(=O)c3sc(-c4ccc(Cl)cc4)nc3C)[nH]c(=O)c2C#N)cc1OC | 18.7 | 59.8 | > 50 | 93.4 | 83.3 | 38.6 |  |  |  |  |  |  |  | 
4 | Cc1nc(-c2ccccc2)sc1C(=O)CSc1nc(-c2ccc3c(c2)OCO3)c(C#N)c(=O)[nH]1 | 18.7 | 42.6 | > 50 | 93.4 | 84.2 | 33.7 |  |  |  |  |  |  |  | 
5 | COc1ccc(-c2nc(C)c(C(=O)CSc3nc(N)c(C#N)c(-c4ccc(OC)cc4)n3)s2)cc1 | 0.26 | 13 |  | 35.6 | 28.7 | 1.56 | 3.15 | 24.3 |  | 9 | 49 | > 50 | 18 | 
6 | COc1ccc(-c2nc(SCC(=O)c3sc(-c4ccccc4)nc3C)[nH]c(=O)c2C#N)cc1OC | 6.48 | 21.4 |  | 80.8 | 69.8 | 15.3 | > 100 | 63.7 | 12 | 10 |  |  |  | 91.8
7 | COc1ccc(-c2nc(SCC(=O)c3sc(-c4ccc(Cl)cc4)nc3C)nc(N)c2C#N)cc1 | 0.79 | 17.8 | > 50 | 69.7 | 64.5 | 10.6 | 18.1 | 10.1 |  | 1.2 |  |  |  | 
8 | COc1ccc(-c2nc(SCC(=O)c3sc(-c4ccc(Cl)cc4)nc3C)[nH]c(=O)c2C#N)cc1 | 16.6 | 46.3 | > 50 | 92.1 | 88.3 | 35.5 |  |  |  |  |  |  |  | 
9 | Cc1nc(-c2ccccc2)sc1C(=O)CSc1nc(N)c(C#N)c(-c2ccccc2)n1 |  | 26.3 |  | 103 | 93 | 28.9 | > 100 | 30.1 | 6.5 | 9.5 |  |  |  | 46.7
10 | Cc1nc(-c2ccc(Cl)cc2)sc1C(=O)CSc1nc(N)c(C#N)c(-c2ccc(Cl)cc2)n1 | 1.65 | 15.5 |  | 46.1 | 37.3 | 3.42 | 24.1 | 12.5 | 1.8 | -3.7 |  |  |  | 73
11 | COc1ccc(-c2nc(C)c(C(=O)CSc3nc(-c4ccc(OC)cc4)c(C#N)c(=O)[nH]3)s2)cc1 | 11.5 | 32.6 | > 50 | 97 | 80.3 | 25.3 |  |  |  |  |  |  |  | 
12 | COc1ccc(-c2nc(C)c(C(=O)CSc3nc(-c4ccc(OC)c(OC)c4)c(C#N)c(=O)[nH]3)s2)cc1 | 5.39 | 22.2 |  | 81.2 | 57.6 | 12.5 | 17.1 | 24 | 8.5 | 2.5 |  |  |  | 23.3
13 | COc1ccc(-c2nc(C)c(C(=O)CSc3nc(N)c(C#N)c(-c4ccccc4)n3)s2)cc1 | 5.25 | 16.5 |  | 61.8 | 57.8 | 8.54 | 11.2 | 72.1 | -2.6 | -2.8 |  | > 50 |  | 
14 | COc1ccc(-c2nc(C)c(C(=O)CSc3nc(-c4cccc(Cl)c4)c(C#N)c(=O)[nH]3)s2)cc1 | 40.6 | 83.4 | > 50 | 95.7 | 90.6 | 78.9 |  |  |  |  |  |  |  | 
15 | COc1ccc(-c2nc(C)c(C(=O)CSc3nc(-c4ccc5c(c4)OCO5)c(C#N)c(=O)[nH]3)s2)cc1 | 22.9 | 83.2 | > 50 | 100 | 88.3 | 65.3 |  |  |  |  |  |  |  | 
16 | COc1ccc(-c2nc(C)c(C(=O)CSc3nc(N)c(C#N)c(-c4ccc(Cl)cc4)n3)s2)cc1 | 3.9 | 23.1 |  | 51.4 | 44 | 4.54 | 0.97 | 11.2 | -7.1 | 1.1 |  |  |  | 39.2
17 | Cc1nc(-c2ccccc2)sc1C(=O)CSc1nc(N)c(C#N)c(-c2ccc(Cl)cc2)n1 | 17.1 | 44.3 | > 50 | 62.9 | 58.8 | 10.8 | 32.3 | 20.2 | -9.9 |  |  |  |  | 
18 | CC(C)Cn1c(=O)n(C)c(=O)c2[nH]cnc21 [ISOBUTYLMETHYLXANTHINE] |  |  |  |  |  |  | 14.3 |  |  |  |  |  |  | 
19 | COc1ccc(-c2nc(SCC(=O)c3sc(-c4ccccc4)nc3C)nc(N)c2C#N)cc1 | 17.2 | 33.8 | > 50 | 68.8 | 60.8 | 14 | 33.1 | 27.2 | 0.8 | -4.6 |  |  |  | 
